A selection: hits, their analogues and other compounds. The true share with any hit is near 3%.
TMEM16A act = activators or potentiators of mouse TMEM16A chloride channel; AID 623877; HEK293 TMEM16A/YFP-H148Q/I152L, iodide quench fluorescence; hits give low values; Q8BHY3; 340,000 compounds, 0.3% hits; B-score at 10 µM;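 active = fluorescence-ratio B-score plate-corrected deviation score at least 3 library SD below zero, with starting fluorescence score within 5 deviations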;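 note: channel opened by trigger with iodide after compound preincubation; score built on the fluorescence ratio of max minus min over baseline; more negative score means more quench and so TMEM16A activation or potentiation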
Target sequence (Q8BHY3 whole entry, looked up): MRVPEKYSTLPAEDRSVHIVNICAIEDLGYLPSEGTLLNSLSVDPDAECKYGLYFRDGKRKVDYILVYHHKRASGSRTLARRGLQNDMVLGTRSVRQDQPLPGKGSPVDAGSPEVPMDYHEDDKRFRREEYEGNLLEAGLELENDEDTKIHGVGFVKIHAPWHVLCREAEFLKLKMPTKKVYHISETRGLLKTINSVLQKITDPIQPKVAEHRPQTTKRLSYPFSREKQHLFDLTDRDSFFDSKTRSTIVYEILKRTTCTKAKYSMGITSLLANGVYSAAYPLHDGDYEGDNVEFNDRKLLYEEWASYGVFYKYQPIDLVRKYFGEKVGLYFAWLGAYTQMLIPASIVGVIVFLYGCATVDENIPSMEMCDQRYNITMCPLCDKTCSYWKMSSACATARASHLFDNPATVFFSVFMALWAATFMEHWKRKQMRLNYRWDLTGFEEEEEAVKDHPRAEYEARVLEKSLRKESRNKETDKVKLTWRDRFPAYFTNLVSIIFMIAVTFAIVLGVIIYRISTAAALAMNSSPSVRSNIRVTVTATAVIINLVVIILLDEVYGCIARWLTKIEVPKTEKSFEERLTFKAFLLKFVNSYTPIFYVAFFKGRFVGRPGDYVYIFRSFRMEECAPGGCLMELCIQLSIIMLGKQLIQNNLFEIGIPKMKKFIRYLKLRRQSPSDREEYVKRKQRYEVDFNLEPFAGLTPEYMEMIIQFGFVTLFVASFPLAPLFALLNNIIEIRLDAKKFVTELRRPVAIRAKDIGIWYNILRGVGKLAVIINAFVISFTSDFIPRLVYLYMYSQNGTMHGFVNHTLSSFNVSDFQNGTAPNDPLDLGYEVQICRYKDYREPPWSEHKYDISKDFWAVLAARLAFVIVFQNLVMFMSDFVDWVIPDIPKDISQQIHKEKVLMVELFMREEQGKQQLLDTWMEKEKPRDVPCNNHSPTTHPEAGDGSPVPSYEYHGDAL
SR-BI DiI-HDL act = activators of SR-BI mediated HDL lipid uptake; CHO ldlA[mSR-BI] cells, DiI-HDL uptake fluorescence, 3 h; 100 = double the neutral-control signal; activation, % at 12.5 µM; 320,000 compounds, 0.096% hits; AID 504775;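 active = mean replicate activation of at least 60% and every replicate at or above 60%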
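Material – SR-BI-overexpressing, LDLR-lacking CHO cells · Medium – BSA-supplemented, HEPES-buffered Ham's F12, pH 7.4 · Doses – single concentration · Times – compound with DiI-HDL co-incubation, 3 h at 37 °C · Measured by – bottom-read fluorescence, 550/595 nm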
Kir21 inh = blocks the mouse Kir2.1 inward-rectifier potassium channel; 310,000 compounds, 0.85% hits; B-score at 10 µM; P35561; HEK293-Kir2.1, FluxOR thallium flux fluorescence; hits give low values;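 active = fluorescence ratio B-score at or below minus 3 SD of library scores, with starting-brightness B-score within 2 SD, cut at about -4.2 in these data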;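 note: channel flux triggered by added potassium and thallium sulfate stimulus; B-score of peak minus minimum fluorescence over baseline after thallium stimulus; more negative B-score means stronger Kir2.1 block with less thallium influx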
DNA FID counter = displaces DNA intercalator in HCV helicase counter-screen; 290,000 compounds, 0.17% hits; AID 1845; inhibition, % at 7.9 µM; DNA fluorescent intercalator displacement, fluorescence; in the data active = inhibition above about 37%;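 note: higher means more ethidium bromide displaced from hairpin DNA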
SR-BI HDL uptake = blocks mouse SR-BI lipid uptake from DiI-HDL; ldlA[mSR-BI] CHO cells, DiI-HDL uptake fluorescence, 3 h; 320,000 compounds, 0.96% hits; Q61009; inhibition, % at 12.5 µM;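 active = mean replicate inhibition of at least 70% and a set share of replicates each scoring 70 or more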
TMEM16A inh = blocks the mouse calcium-activated chloride channel TMEM16A; Q8BHY3; HEK293 TMEM16A/YFP iodide influx fluorescence, ionomycin; normalized B-score (activity score, 25-100; higher = stronger inhibition) at 10 µM; 310,000 compounds, 1.2% hits; AID 588511;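 active = ratio plate-corrected score three or more library SD toward inhibition, starting fluorescence score within five deviations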;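 note: score derived from kinetic fluorescence span divided by baseline fluorescence per well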
hERG ctr = blocks human hERG, in counter-screen for Kir2.1 inhibitors. shares compounds with Kir21 inh. hERG-expressing cells, thallium flux. inhibition, % at 10 µM. 320 compounds, 20% hits;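 note: host cells are CHO cells stably expressing hERG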
KCNK9 spec = human KCNK9 off-target activity of Kir2.1 blockers | shares compounds with Kir21 inh | KCNK9-expressing cells, ion flux inhibition | inhibition, % at 10 µM | 320 compounds, 5% hits
Kir21 ephys inh = mouse Kir2.1 inward rectifier channel inhibition; shares compounds with Kir21 inh; Kir2.1 cells, automated patch-clamp current inhibition; inhibition, % at 25 µM; 320 compounds, 71% hits
Hits are given with their value; – = inactive; · = no result given. Unless noted, the rule behind the calls is not given here.

SMILES | TMEM16A act | SR-BI DiI-HDL act | Kir21 inh | DNA FID counter | SR-BI HDL uptake | TMEM16A inh | hERG ctr | KCNK9 spec | Kir21 ephys inh
COc1cccc(NC(=O)c2ccc(NCCCN3CC(C)CC(C)C3)c([N+](=O)[O-])c2)c1 (stereo unspecified) | – | – | – | 50.6 | – | · | · | · | ·
CCc1c(C(=O)N/N=C/c2ccc(OCc3ccc(F)cc3)c(OC)c2)nnn1-c1nonc1N | – | – | – | – | 76 | – | · | · | ·
FC(F)(F)c1cccc(NC(=S)Nc2ccc(Cl)cc2Cl)c1 | – | – | – | – | – | 100 | · | · | ·
Cc1cnc(C(=O)OCC(=O)Nc2ccccc2-c2ccccc2)cn1 | – | – | · | · | – | · | · | · | ·
Clc1ccc(-c2cc(C3CCNCC3)[nH]n2)cc1 | – | – | -8.9 | – | – | – | – | – | –
Cc1cc(OCC(O)CN2CCc3ccccc3C2)cc(C(C)C)c1 (stereo unspecified) | – | – | -13 | – | – | – | 58% | – | 6.0%
O=[N+]([O-])c1ccc(OCc2nnc(-c3ccccc3)o2)cc1 | – | – | – | – | – | 100 | · | · | ·
CC(C)(C)OC(=O)NCCc1nnc(SCc2ccc(Cl)cc2Cl)o1 | – | – | -8.9 | – | – | – | – | – | 48%
Cc1c(Br)cc(C(=O)OC2CCN(C)CC2)c(C)c1C | – | – | -10 | – | – | – | – | – | 45%
COc1ccc2cc(CN(CC3COCCO3)S(=O)(=O)c3ccccc3)c(=O)[nH]c2c1 (stereo unspecified) | – | – | – | – | – | · | · | · | ·
O=C(CSc1nnc2scc(-c3ccccc3)n12)c1ccc2c(c1)OCCO2 | – | – | – | – | – | – | · | · | ·
COc1ccccc1OCC(=O)Nc1ccc(NC(=O)COc2ccccc2OC)cc1 | – | – | – | – | 92 | – | · | · | ·
CCCCCCSC1=C(C#N)C(c2ccc(C)o2)CC(=O)N1 (stereo unspecified) | – | – | -6 | – | – | – | – | – | –
COc1ccc(CCNC(=O)COc2ccc(N(C)S(=O)(=O)c3ccc(C)cc3)cc2)cc1 | – | · | – | – | · | – | · | · | ·
Cc1ccc2nc(N3CCN(CCO)CC3)nc(-c3ccccc3)c2c1 | – | · | -7 | – | · | – | 60% | – | 16%
CCOC(=O)c1nnn(-c2nonc2N)c1CSc1ccc(C)cc1 | – | – | -8.5 | – | – | – | – | – | 8.6%
O=C(CCN1CCN(c2ccccc2)CC1)NNC(=O)Cc1ccc(Br)cc1 | – | – | · | · | – | · | · | · | ·
S=C(NCC1CCCO1)N1CCN(c2nc(-c3ccc(Cl)cc3)cs2)CC1 (stereo unspecified) | – | – | – | – | – | – | – | – | –
CCN(Cc1ccc(C#CCCO)cc1)CC1CCCN(CCc2cccc(F)c2)C1 (stereo unspecified) | – | – | -6.7 | – | – | – | 55% | – | 14%
CCN(Cc1ccccc1)S(=O)(=O)c1ccc2c(c1)NC(=O)CS2 | – | – | -5.8 | – | – | – | – | – | –
CN(C)CC1CCCCC1C1(O)c2ccccc2CSc2sccc21 (stereo unspecified) | – | – | -5.7 | – | – | – | – | – | –
Cc1cc(C)c(OCCCCN(C)Cc2ccccc2)c(C)c1 | – | – | -7.8 | – | – | – | – | – | 36%
CC(=O)c1ccc(N2CCN(C(=O)Nc3ccc(C)cc3)CC2)cc1 | – | · | – | – | · | – | · | · | ·
Cc1ccc(NC(=O)c2ccc3ncsc3c2)cc1S(=O)(=O)N(C)C | · | · | – | – | · | – | · | · | ·
O=C(COC(=O)CCC(=O)c1cccs1)Nc1ccc(F)c(F)c1F | – | – | · | · | – | · | · | · | ·
SMILES | TMEM16A act | SR-BI DiI-HDL act | Kir21 inh | DNA FID counter | SR-BI HDL uptake | TMEM16A inh | hERG ctr | KCNK9 spec | Kir21 ephys inh
COC(=O)c1c(NC(=O)CC2SC(N)=NC2=O)sc2c1CCC(C(C)(C)C)C2 (stereo unspecified) | – | – | – | – | – | – | · | · | ·
CC(C)C(=O)NC(=S)Nc1ccc(S(=O)(=O)NC2CCCCC2)cc1 | – | – | – | – | – | – | · | · | ·
Cc1cc(C(=O)NC2CCCc3c2cnn3-c2cccc(C)c2C)n(C)n1 (stereo unspecified) | – | – | – | – | – | – | · | · | ·
O=C(CC(=O)N/N=C/c1c(Cl)cccc1Cl)NCc1cccnc1 | – | – | – | – | – | – | · | · | ·
O=C(Nc1ccccc1N1CCOCC1)c1cccnc1Cl | – | – | – | 47 | – | – | · | · | ·
O=C1C2CCCCN2C(=O)N1CCCCN1CCN(c2cccc(C(F)(F)F)c2)CC1 (stereo unspecified) | – | – | · | · | – | · | · | · | ·
Cc1ccc(S(=O)(=O)NCCC(c2ccccc2)c2ccco2)cc1 (stereo unspecified) | – | – | – | – | – | – | · | · | ·
COCCNCC(O)CON=C1c2ccccc2-c2ccccc21 (stereo unspecified) | – | – | -7 | – | – | – | – | – | 19%
COC(C(=O)Nc1ccnn1C1CCN(C(=O)c2ccc(C=O)cc2)CC1)c1ccccc1 (stereo unspecified) | – | – | – | – | – | – | · | · | ·
Cc1cc(NC(=O)COC(=O)C2CCN(C(=O)c3ccc(Cl)cc3)CC2)no1 | – | – | – | – | – | – | · | · | ·
O=C(Nc1ccccc1)c1cccc(C(=O)Nc2ccccc2)n1 | – | – | – | – | – | – | · | · | ·
Cc1no[n+]([O-])c1COc1ccc(/C=N/n2nnnc2N)cc1 | – | – | – | – | – | – | · | · | ·
COc1cccc(C(=O)Nc2c3c(nn2-c2ccc(Cl)cc2)CS(=O)(=O)C3)c1OC | – | – | – | – | – | – | · | · | ·
COc1cccc(NC(=O)Cc2nnc(SCC(=O)NC3CCCC3)n2C)c1 | – | · | – | – | · | – | · | · | ·
Cc1cccc(C)c1NC(=O)CN(C)C(=O)c1ccc2c(=O)n3c(nc2c1)CCC3 | – | – | · | · | – | · | · | · | ·
COc1ccccc1/C=C(\NC(=O)c1ccccc1)C(=O)NCc1ccco1 | – | · | – | – | · | – | – | – | –
O=C(COC(=O)C1CC1)NCc1ccc(Cl)cc1Cl | – | – | · | · | – | · | · | · | ·
Cc1cc(C)c(C)c(S(=O)(=O)NCC(=O)Nc2ccccc2F)c1C | – | – | -6.9 | – | – | · | – | – | –
Cc1ccc(NC(=O)c2ccc(Cn3cc(Cl)cn3)o2)c(C)c1 | – | – | -10 | – | – | – | – | – | 51%
COCCN(C(=O)COC(=O)CCC1CCCC1)c1c(N)n(Cc2ccccc2)c(=O)[nH]c1=O | – | – | – | · | – | – | · | · | ·
C=Cc1cccc(NC(=O)c2ccc(NC(=O)c3ccco3)cc2)c1 | – | – | – | – | 92.4 | – | · | · | ·
CCOc1ccc(NC(=O)Nc2cc(OCC(F)(F)F)cc(OCC(F)(F)F)c2)cc1 | – | – | – | – | 74.7 | – | · | · | ·

Screens: PubChem BioAssay, several laboratories
